ChEMBL document CHEMBL3593174, “Amantelides A and B, Polyhydroxylated Macrolides with Differential Broad-Spectrum Cytotoxicity from a Guamanian Marine Cyanobacterium” (J Nat Prod, 2015)
≈ marks a conversion by molar mass, not a printed value.

Assays:
[1] = test system: HT-29; assay: Cytotoxicity against human HT-29 cells after 48 hrs by MTT assay; assay type: functional, cell-based; details: HT-29, 48 h
Procedure, shortened: (§1)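 HeLa (3000) or HT29 (12 500 cells/well) grown in DMEM with 10% FBS, 5% CO2, 37 °C; treated with graded concentrations 24 h after seeding, DMSO solvent control, then incubated 48 h before MTT viability read-out; IC50 fitted from duplicate experiments.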

[2] = test system: HeLa; assay: Cytotoxicity against human HeLa cells after 48 hrs by MTT assay; assay type: functional, cell-based; procedure, shortened: as §1
[3] = test system: Staphylococcus aureus; assay: Antimicrobial activity against Staphylococcus aureus ATCC 6538 after 24 hrs by broth microdilution method; assay type: functional; details: ATCC 6538, 24 h
Procedure, shortened: (§2)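 Broth microdilution in Mueller–Hinton broth; colony grown 6–8 h at 37 °C, adjusted to 0.5 McFarland then diluted 100-fold as inoculum. Treated 24 h at 37 °C, 150 rpm; 0.02% v/v resazurin added, fluorescence read at ex 530/em 590 nm. Oxacillin (S. aureus) or nalidixic acid (P. aeruginosa) positive controls, MHB-only sterility control; % inhibition relative to solvent control.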

[4] = test system: Pseudomonas aeruginosa; assay: Antimicrobial activity against Pseudomonas aeruginosa ATCC 27853 after 24 hrs by broth microdilution method; assay type: functional; details: ATCC 27853, 24 h; procedure, shortened: as §2
[5] = Antifungal activity against Dendryphiella salina assessed as growth inhibition at 625 ug/ml; assay type: functional; details: Paradendryphiella salina
Procedure, shortened: (§3)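 Fungus (Lindra thalassiae, Dendryphiella salina or Fusarium sp.) exposed to sample dissolved in MeOH, serially diluted, added to molten YPM P/S agar; MeOH-only solvent controls plus media-only wells; triplicate wells; 1 mm2 plug of culture transferred per well, 26 °C. Scored when media controls fully covered by hyphae: hyphae-containing squares counted through window screen; % inhibition versus solvent control.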

[6] = Antifungal activity against Dendryphiella salina assessed as growth inhibition at 62.5 ug/ml; assay type: functional; details: Paradendryphiella salina; procedure, shortened: as §3
[7] = Antifungal activity against Dendryphiella salina assessed as growth inhibition at 6.25 ug/ml; assay type: functional; details: Paradendryphiella salina; procedure, shortened: as §3
[8] = test system: Lindra thalassiae; assay: Antifungal activity against Lindra thalassiae assessed as growth inhibition at 625 ug/ml; assay type: functional; details: Lindriella thalassiae; read-out: GI; procedure, shortened: as §3
[9] = test system: Lindra thalassiae; assay: Antifungal activity against Lindra thalassiae assessed as growth inhibition at 62.5 ug/ml; assay type: functional; details: Lindriella thalassiae; read-out: GI; procedure, shortened: as §3
[10] = test system: Lindra thalassiae; assay: Antifungal activity against Lindra thalassiae assessed as growth inhibition at 6.25 ug/ml; assay type: functional; details: Lindriella thalassiae; read-out: GI; procedure, shortened: as §3
[11] = test system: Fusarium sp.; assay: Antifungal activity against Fusarium sp. assessed as growth inhibition at 625 ug/ml; assay type: functional; details: read-out: GI; procedure, shortened: as §3
[12] = test system: Fusarium sp.; assay: Antifungal activity against Fusarium sp. assessed as growth inhibition at 62.5 ug/ml; assay type: functional; details: read-out: GI; procedure, shortened: as §3
[13] = test system: Fusarium sp.; assay: Antifungal activity against Fusarium sp. assessed as growth inhibition at 6.25 ug/ml; assay type: functional; details: read-out: GI; procedure, shortened: as §3
[14] = test system: HT-29; assay: Cytotoxicity against human HT-29 cells after 1 to 48 hrs by MTT assay; assay type: functional, cell-based
Procedure, shortened: (§4)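 HeLa and HT29 cultured in DMEM with 10% FBS at 37 °C, 5% CO2, exposed to graded concentrations for 1, 3, 6, 12, 24 or 48 h; MTT viability read-out, IC50 at each time point.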

[15] = test system: HeLa; assay: Cytotoxicity against human HeLa cells after 1 to 48 hrs by MTT assay; assay type: functional, cell-based; procedure, shortened: as §4

CC(=O)OC1CCCC(OC(C)=O)CCCC(OC(C)=O)CCCC(OC(C)=O)CCC[C@@H](OC(C)=O)C[C@@H](OC(C)=O)CCC/C(C)=C\C(=O)OC(C(C)(C)C)CC(OC(C)=O)CCCC(OC(C)=O)CCCC(OC(C)=O)CCC1 (some centres undefined)
IC50 [1]: 58 µM | IC50 [2]: 18 µM

CC(=O)OC1CCCC(O)CCCC(O)CCCC(O)CCCC(O)CCCC(O)CCC[C@@H](O)C[C@@H](O)CCC/C(C)=C\C(=O)OC(C(C)(C)C)CC(O)CCC1 (some centres undefined)
IC50 [1]: 12 µM | IC50 [2]: 9.9 µM

C/C1=C/C(=O)OC(C(C)(C)C)CC(O)CCCC(O)CCCC(O)CCCC(O)CCCC(O)CCCC(O)CCCC(O)CCC[C@@H](O)C[C@@H](O)CCC1 (some centres undefined)
IC50 [1]: 0.87 µM | IC50 [2]: 0.87 µM | MIC [3]: 32 µM (≈ 25.3 µg/mL) | MIC [4]: 32 µM (≈ 25.3 µg/mL) | growth inhibition (GI) [5]: 100% | growth inhibition (GI) [6]: 60% | growth inhibition (GI) [7]: 0% | inhibition of growth at 625 µg/mL [8]: 100% | inhibition of growth at 62.5 µg/mL [9]: 100% | inhibition of growth at 6.25 µg/mL [10]: 40% | inhibition of growth at 625 µg/mL [11]: 100% | inhibition of growth at 62.5 µg/mL [12]: 100% | inhibition of growth at 6.25 µg/mL [13]: 35% | IC50 [14]: 0.87 µM | IC50 [15]: 0.87 µM

C[C@@H]1[C@H](O)[C@@H](C)/C=C/C=C/C=C/C=C/C=C/C=C/C=C/[C@H](O[C@@H]2O[C@H](C)[C@@H](O)[C@H](N)[C@@H]2O)C[C@@H]2O[C@](O)(C[C@@H](O)C[C@@H](O)[C@H](O)CC[C@@H](O)C[C@@H](O)CC(=O)O[C@H]1C)C[C@H](O)[C@H]2C(=O)O [AMPHOTERICIN B]
IC50 [1]: 10 µM | IC50 [2]: 10 µM | MIC [3]: > 100 µM | MIC [4]: > 100 µM | growth inhibition (GI) [6]: 100% | growth inhibition (GI) [7]: 100% | inhibition of growth at 62.5 µg/mL [9]: 21% | inhibition of growth at 6.25 µg/mL [10]: 0% | inhibition of growth at 62.5 µg/mL [12]: 6% | inhibition of growth at 6.25 µg/mL [13]: 12%
